Nine compounds from ChEMBL document CHEMBL3758106, “Antitumor Activity of Americanin A Isolated from the Seeds of Phytolacca americana by Regulating the ATM/ATR Signaling Pathway and the Skp2-p27 Axis in Human Colon Cancer Cells” (J Nat Prod, 2015) can be followed below.

Assay [1] in a line: Antiproliferative activity against human HCT116 cells after 24 to 72 hrs by SRB assay. The note with it: HCT-116. The format is functional, cell-based. A digest of the protocol:
(§1)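 Cells grown in 96-well plates (RPMI 1640; MRC-5 in MEM, 10% FBS, antibiotics) with compound […]; fixed in 10% TCA 30 min at 4 °C, stained 0.4% SRB in 1% acetic acid 1 h, dye dissolved in 10 mM Tris pH 10.0, A515 read; viability as % of solvent control, IC50 by nonlinear regression; mean of three independent experiments.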
Background: In SRB staining, fixed cells bind dye roughly in proportion to their protein.

Assay [2] has as its system HCT-116. The assay can be described thus: Induction of apoptosis in human HCT116 cells assessed as dead cells at 1 mM after 48 hrs by annexin V-FITC/propidium iodide staining-based flow cytometric analysis (reference value: 4.2%). The format is functional. In general terms: A flow cytometer gives signals particle by particle.
For assay [3], the system named is HCT-116. The experiment in a line: Induction of apoptosis in human HCT116 cells assessed as late apoptotic cells at 1 mM after 48 hrs by annexin V-FITC/propidium iodide staining-based flow cytometric analysis (reference value: 7.2%). Type of assay: functional.
The test system of assay [4] is HCT-116. The assay can be described thus: Induction of apoptosis in human HCT116 cells assessed as early apoptotic cells at 1 mM after 48 hrs by annexin V-FITC/propidium iodide staining-based flow cytometric analysis (reference value: 1.1%). The format is functional.
For assay [5], the system named is HCT-116. The assay can be described thus: Induction of reactive oxygen species in human HCT116 cells at 1 mM after 48 hrs by DCFH-DA staining-based flow cytometric analysis (reference value: 5.1%). Type of assay: functional. A digest of the protocol:
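HCT116 cells seeded overnight, then exposed to test compounds, alone or with NAC, for 48 h in complete medium. Loaded with 20 μM DCFH-DA for 30 min; intracellular ROS in 20 000 cells per group read by flow cytometry as histograms.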

Assay [6] has as its system HCT-116. The experiment in a line: Induction of apoptosis in human HCT116 cells assessed as viable cells at 1 mM after 48 hrs by annexin V-FITC/propidium iodide staining-based flow cytometric analysis (reference value: 87.4%). The format is functional. The note with it: HCT-116, 48 h, read-out: Activity.
Assay [7] can be described thus: Antiproliferative activity against p53-null human HCT116 cells assessed as cell viability after 72 hrs by SRB assay. The format is functional, cell-based. The conditions noted are these: HCT-116, 72 h. A digest of the protocol: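 p53 wild-type and p53-null HCT116 cells in 96-well plates treated 72 h; SRB assay (TCA fix, SRB stain, Tris pH 10.0 solubilisation, A515); viability vs solvent control, IC50 by nonlinear regression.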

Assay [8] relates to CAKI-1. The experiment in a line: Antiproliferative activity against human CAKI-1 cells after 24 to 72 hrs by SRB assay. The format is functional, cell-based. The method, boiled down:
as §1

The nature of assay [9]: Antiproliferative activity against human HCT116 cells assessed as cell viability after 72 hrs by SRB assay. The format is functional, cell-based. The note with it: HCT-116, 72 h. A digest of the protocol: (§2)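 HCT116 cells in 96-well plates exposed 24, 48 or 72 h; TCA fixation, 0.4% SRB staining, dye solubilised in 10 mM Tris pH 10.0, absorbance at 515 nm; viability relative to solvent-treated control.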

Assay [10] has as its system K562. The assay can be described thus: Antiproliferative activity against human K562 cells after 24 to 72 hrs by SRB assay. The format is functional, cell-based. A digest of the protocol:
as §1

For assay [11], the system named is MRC5. The experiment in a line: Cytotoxicity against human MRC5 cells after 24 to 72 hrs by SRB assay. The format is cell-based. The method, boiled down:
as §1

Assay [12] can be described thus: Antiproliferative activity against human HCT116 cells assessed as cell viability after 48 hrs by SRB assay. The conditions noted are these: HCT-116, 48 h. The format is functional, cell-based. The method, boiled down:
as §2

Assay [13] is described as follows: Antiproliferative activity against human HCT116 cells assessed as cell viability after 24 hrs by SRB assay. The format is functional, cell-based. The conditions noted are these: HCT-116, 24 h. The method, boiled down:
as §2

The test system of assay [14] is A549. The experiment in a line: Antiproliferative activity against human A549 cells after 24 to 72 hrs by SRB assay. The format is functional, cell-based. The method, boiled down:
as §1

Assay [15] can be described thus: Antitumor activity against human HCT116 cells xenografted in nude mouse assessed as tumor growth inhibition at 10 mg/kg, ip administered once per week measured on day 41. Type of assay: functional. The note with it: HCT-116, ip, 984 h, read-out: TGI. A digest of the protocol:
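Nude mice given 2 × 10^6 HCT116 cells subcutaneously in flank; at ~120 mm3 randomised, six per group; ip dosing in 200 μL, test agent 5 or 10 mg/kg three times weekly, irinotecan 10 mg/kg once weekly; tumour volume measured twice weekly to day 41; body weight tracked for toxicity.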

Assay [16] in a line: Antiproliferative activity against human HCT15 cells after 24 to 72 hrs by SRB assay. The format is functional, cell-based. The note with it: HCT-15. A digest of the protocol: as §1
Assay [17] deals with SW480. The experiment in a line: Antiproliferative activity against human SW480 cells after 24 to 72 hrs by SRB assay. Type of assay: functional, cell-based. A digest of the protocol: as §1
Assay [18] relates to RKO. The experiment in a line: Antiproliferative activity against human RKO cells after 24 to 72 hrs by SRB assay. Type of assay: functional, cell-based. The method, boiled down: as §1

By IC50 is commonly meant the concentration at which inhibition is half-maximal.

Molecules are shown by their SMILES.

`CC(=O)/C=C/C=C/c1ccc2c(c1)O[C@@H](CO)[C@H](c1ccc(O)c(O)c1)O2` came in with an IC50 in [1] above 100 µM.
The same measure, in the same setting: then `O=C/C=C/c1ccc2c(c1)O[C@@H](CO)[C@H](c1ccc3c(c1)O[C@@H](CO)[C@H](c1ccc(O)c(O)c1)O3)O2`, with 10.9 µM.
Turning to `COc1ccc([C@@H]2Oc3ccc(C=O)cc3O[C@H]2CO)cc1OC`, in assay [1], the 50% inhibitory concentration (IC50) is above 100 µM.
Same read-out and setting: then `COc1ccc([C@@H]2Oc3ccc(/C=C/C=O)cc3O[C@H]2COC(C)=O)cc1OC`, with 5.6 µM; and `O=C/C=C/c1ccc2c(c1)[C@@H](CO)[C@H](c1ccc(O)c(O)c1)O2`, with 10.4 µM; and `COc1ccc([C@@H]2Oc3ccc(/C=C/C=O)cc3O[C@H]2CO)cc1OC`, with 4 µM.
As to `CC(=O)N[C@@H](CS)C(=O)O` [ACETYLCYSTEINE], the Activity was found to be 4.9% in assay [2], 8.5% in assay [3], 1.1% in [4] and 6% in [5]. The viability at 1000 µM in assay [6] is 85.6%.
For `COc1cc([C@@H]2c3cc4c(cc3[C@@H](O[C@@H]3O[C@@H]5CO[C@@H](C)O[C@H]5[C@H](O)[C@H]3O)[C@H]3COC(=O)[C@H]23)OCO4)cc(OC)c1O` [ETOPOSIDE], the half-maximal inhibitory concentration (IC50) in assay [7] was 3.1 µM; in assay [8], 1.1 µM; in [9], 0.3 µM; in assay [1] it was 3.3 µM; in assay [10], 6.7 µM; in assay [11], above 20 µM. In addition, the IC50 in assay [12] was 2.3 µM; in assay [13] it was above 20 µM; in assay [14], 0.8 µM.
Turning to `CCc1c2c(nc3ccc(OC(=O)N4CCC(N5CCCCC5)CC4)cc13)-c1cc3c(c(=O)n1C2)COC(=O)[C@]3(O)CC` [IRINOTECAN], the inhibition in vivo at 10 mg/kg in assay [15] is 68.6%. The IC50 in assay [1] amounted to 2 µM; in [16], 8.5 µM; in [17], 12.3 µM; in assay [18] it was 6.2 µM.
